Assay results from ChEMBL document CHEMBL4330067, “Synthesis and mechanistic studies of diketo acids and their bioisosteres as potential antibacterial agents” (Eur J Med Chem, 2019).
In brackets after ≈: the same amount, converted by molar mass. Activity calls are given as the source filed them. The calls are words filed in the database; no cut-off is given here.

Tests used:
Escherichia coli [1] = assay: Antibacterial activity against Escherichia coli MROB11 at 512 ug/mL after 24 hrs by broth dilution assay relative to control; format: functional
How it was run: (§1)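 Multidrug-resistant E. coli isolates in Luria broth, test range 8 to 1024 µg/mL (ciprofloxacin 0.49 to 63.3 µg/mL). Inoculum 10 µL of a 1000-fold diluted 0.1 OD600 culture, incubated overnight at 37 °C. OD read at 600 nm. % inhibition = (a−b)/a×100, with media and compound-colour blanks subtracted.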

Escherichia coli [2] = assay: Synergistic antibacterial activity against Escherichia coli MRC17 assessed as ciprofloxacin MIC at 16 to 1024 ug/mL after 18 hrs by checkerboard method; format: functional; conditions: MRC17, 18 h
How it was run: (§2)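 Checkerboard combination with ciprofloxacin in Mueller-Hinton broth: compound 1024 to 16 µg/mL crossed with ciprofloxacin 128 to 2 µg/mL. Inoculum 5×10⁵ CFU/mL suspension, 18 h at 37 °C. Fractional inhibitory concentration index derived from the combination.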

Escherichia coli [3] = assay: Antibacterial activity against Escherichia coli MRAE33 after overnight incubation; format: functional; how it was run: as §1
Escherichia coli [4] = assay: Antibacterial activity against Escherichia coli MRC17 at 512 ug/mL after 24 hrs by broth dilution assay relative to control; format: functional; how it was run: as §1
Escherichia coli [5] = assay: Synergistic antibacterial activity against Escherichia coli MRAE33 assessed as fractional inhibitory concentration index after 18 hrs in presence of ciprofloxacin by checkerboard method; format: functional; how it was run: as §2
[6] = Inhibition of Streptococcus pneumoniae methionine aminopeptidase 1A using Met-AMC as substrate by Dixon method
How it was run: (§3)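 Purified MetAP at 4 µM in 50 mM HEPES with 150 mM KCl and CoCl2 at 3 molar equivalents of enzyme. pH 7.5 for SpMetAP1a and EfMetAP1a, pH 8.0 for HsMetAP1b. Substrate L-Met-AMC at 50, 100 and 150 µM. Compounds (10 mM DMSO stocks) tested over 1 to 120 µM for % inhibition; Ki by Dixon method.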

Escherichia coli [7] = assay: Antibacterial activity against Escherichia coli ATCC 25922 after 24 hrs by broth dilution assay; format: functional; conditions: ATCC 25922, 24 h
How it was run: (§4)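 Broth dilution per NCCLS in nutrient broth, serial dilutions 1000 to 7.8 µg/mL, DMSO below 4% final. Inoculum approx. 2.5×10⁶ cells/mL, 37 °C with shaking at 150 rpm for 24 h. MIC taken as the lowest concentration with no visible growth. Ciprofloxacin served as positive control.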

Escherichia coli [8] = assay: Synergistic antibacterial activity against Escherichia coli MRA11 assessed as ciprofloxacin MIC at 16 to 1024 ug/mL after 18 hrs by checkerboard method; format: functional; conditions: MRA11, 18 h; how it was run: as §2
Escherichia coli [9] = assay: Antibacterial activity against Escherichia coli MRC17 after overnight incubation; format: functional; how it was run: as §1
[10] = Inhibition of Mycobacterium tuberculosis methionine aminopeptidase 1C using Met-AMC as substrate by Dixon method
[11] = Inhibition of Enterococcus faecalis methionine aminopeptidase 1A using Met-AMC as substrate by Dixon method; how it was run: as §3
Escherichia coli [12] = assay: Synergistic antibacterial activity against Escherichia coli MRA11 assessed as fractional inhibitory concentration index after 18 hrs in presence of ciprofloxacin by checkerboard method; format: functional; how it was run: as §2
Escherichia coli [13] = assay: Antibacterial activity against Escherichia coli MRAE44 after overnight incubation; format: functional; how it was run: as §1
Pseudomonas aeruginosa [14] = assay: Bactericidal activity against Pseudomonas aeruginosa at 1 to 2 times MIC after 24 hrs by spectrophotometric analysis; format: functional, organism-based
How it was run: (§5)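 Growth kinetics in 50 mL nutrient broth seeded at approx. 2×10⁶ cells/mL, compound at 2MIC, MIC and ½MIC, 37 °C at 160 rpm. Ciprofloxacin 10 µg/mL as positive control. 1 mL aliquots taken every 2 h from 0 to 22 h. Turbidity read at 600 nm and OD plotted against time.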

Escherichia coli [15] = assay: Synergistic antibacterial activity against Escherichia coli MRAE33 assessed as ciprofloxacin MIC at 16 to 1024 ug/mL after 18 hrs by checkerboard method; format: functional; conditions: MRAE33, 18 h; how it was run: as §2
Klebsiella pneumoniae = assay: Anti-biofilm activity against Klebsiella pneumoniae after 24 hrs by XTT assay; format: functional, organism-based
How it was run: (§6)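 Biofilm XTT reduction assay: serial dilutions 1000 to 7.8 µg/mL in tryptic soy broth, inoculum approx. 5×10⁵ CFU/mL, 37 °C for 24 h static. Non-adherent cells removed by PBS wash, XTT added, 90 min at 37 °C in dark, absorbance at 490 nm. IC50 (50% inhibition of biofilm formation) read from dose-response curves.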

Streptococcus pneumoniae = assay: Antibacterial activity against Streptococcus pneumoniae MTCC 655 after 24 hrs by broth dilution assay; format: functional; conditions: MTCC 655, 24 h; how it was run: as §4
Escherichia coli [16] = assay: Antibacterial activity against Escherichia coli MRAE44 at 1024 ug/mL after 24 hrs by broth dilution assay; format: functional, organism-based; how it was run: as §1
Pseudomonas aeruginosa [17] = assay: Bactericidal activity against Pseudomonas aeruginosa at sub-MIC after 10 hrs by spectrophotometric analysis; format: functional, organism-based; how it was run: as §5
Escherichia coli [18] = assay: Bactericidal activity against Escherichia coli at sub-MIC after 22 hrs by spectrophotometric analysis; format: functional, organism-based; how it was run: as §5
[19] = Cytotoxicity against CHO cells assessed as cell viability at 100 ug/mL after 48 hrs by MTT assay relative to control; format: cell-based, Cricetulus griseus; conditions: chinese hamster, read-out: Activity
How it was run: (§7)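 MTT assay: cells maintained in DMEM with 10% FBS and penicillin/streptomycin at 37 °C, 5% CO2. Seeded at approx. 2×10⁴ cells/well, 24 h before treatment, then exposed to 10 to 400 µg/mL for 48 h at 37 °C. MTT (5 mg/mL stock in PBS) added for 4 h, formazan dissolved in DMSO, A570 read. Triplicate wells; viability given relative to untreated cells.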

Pseudomonas aeruginosa [20] = assay: Anti-biofilm activity against Pseudomonas aeruginosa after 24 hrs by XTT assay; format: functional, organism-based; how it was run: as §6
CHO = assay: Cytotoxicity against CHO cells at 300 ug/mL after 48 hrs by MTT assay; format: cell-based, Cricetulus griseus; conditions: chinese hamster; how it was run: as §7
Escherichia coli [21] = assay: Synergistic antibacterial activity against Escherichia coli MRC17 after 18 hrs in presence of ciprofloxacin by checkerboard method; format: functional; conditions: MRC17, 18 h; how it was run: as §2

Structure (SMILES): Cc1c(C(=O)/C=C(\O)C(=O)N[C@H](C)C(=O)O)oc2ccc(Br)cc12
- Activity (Escherichia coli [1]): 100%
- MIC (Escherichia coli [2]): 64 µg/mL
- ICmax (Escherichia coli [3]): 1024 µg/mL
- MIC (Escherichia coli [3]; Escherichia coli, MRAE33): 1020 µg/mL (≈ 2580 µM)
- Activity (Escherichia coli [4]): 100%
- fractional inhibitory concentration index (FICI) (Escherichia coli [5]): 1.0156
- Ki [6]: 28.3 µM
- MIC (Escherichia coli [7]): 62.5 µg/mL (≈ 158 µM)
- MIC (Escherichia coli [8]): 16 µg/mL
- ICmax (Escherichia coli [9]): 512 µg/mL
- MIC (Escherichia coli [9]; Escherichia coli, MRC17): 512 µg/mL (≈ 1290 µM)
- Ki [10]: 9.89 µM
- Ki [11]: 11.9 µM
- fractional inhibitory concentration index (FICI) (Escherichia coli [12]): 1.125
- ICmax (Escherichia coli [13]): 1024 µg/mL
- Activity (Pseudomonas aeruginosa [14]): Active
- MIC (Escherichia coli [15]): 2 µg/mL
- IC50 (Klebsiella pneumoniae): 113 µg/mL (≈ 286 µM)
- MIC (Streptococcus pneumoniae): 62.5 µg/mL (≈ 158 µM)
- Activity (Escherichia coli [16]): Active
- Activity (Pseudomonas aeruginosa [17]): Active
- Activity (Escherichia coli [18]): Active
- viability at 48 h, 100 ug/mL [19]: 70%
- IC50 (Pseudomonas aeruginosa [20]): 1.69 µg/mL (≈ 4.27 µM)
- Activity (CHO): Toxic
- MIC (Escherichia coli [21]): 512 µg/mL
